Assay outcomes deposited in PubChem by Johns Hopkins Ion Channel Center.
KCNK9 inh: KCNK9 potassium channel inhibitors, primary screen, HEK293 cells, thallium flux | Potassium channel subfamily K member 9 (Homo sapiens), Q9NPC2 | FluxOR thallium flux fluorescence; stronger effect = lower value | B-score at 10 µM | 310,000 compounds, 1.2% hits | AID 488922, 2010;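 active means ratio B-score over 3 SD below the library mean, with starting fluorescence within 5 SD of its mean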;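 further: negative B-score means less thallium flux so channel inhibition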
KCNQ1 pot: potentiators or activators of KCNQ1 channel, primary screen, cell-based, thallium flux, high-throughput | Potassium voltage-gated channel subfamily KQT member 1 (Homo sapiens), P51787 | CHO-K1 KCNQ1, thallium flux FluxOR fluorescence; stronger effect = higher value | B-score at 10 µM | 310,000 compounds, 0.35% hits | AID 2648, 2010;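 active means fluorescence ratio B-score, a plate-corrected score, at least three library SD, with initial intensity B-score within 5 SD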
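Assay system: CHO-K1 cells stably expressing KCNQ1. Medium: assay buffer for compound exposure, DMSO matched across wells. Timing: 37 °C overnight plating, 90-min dark dye load, 20-min compound pretreatment. Signal: kinetic FluxOR fluorescence, 10 s baseline plus 110 s post-stimulus.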
hERG rescue: hERG rescue from dofetilide block, primary screen, cell-based, CHO-hERG, FluxOR thallium flux, dofetilide IC70; 310,000 compounds, 0.51% hits; dofetilide IC70 present; activation (rescue from dofetilide block), less the hit threshold, % at 10 µM;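 active means activation above the mean of controls blocked by dofetilide plus 5 SD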;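 further: thallium influx through hERG after potassium depolarization seen as dye fluorescence rise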
KCNK3 block: human KCNK3 channel inhibitors, primary screen, CHO cells, FluxOR thallium flux, B-score; Potassium channel subfamily K member 3 (Homo sapiens), O14649; FluxOR fluorescence; stronger effect = lower value; B-score at 10 µM; 340,000 compounds, 0.84% hits;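 active means B-score under library mean minus 4 SD, starting fluorescence ratio at most library mean plus 5 SD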;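 further: more negative B-score means stronger inhibition of thallium flux through KCNK3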
KCNQ1 block: inhibitors of human KCNQ1 channel, primary screen, cell-based, thallium flux, high-throughput. CHO-K1 KCNQ1, FluxOR thallium flux fluorescence; stronger effect = higher value. Potassium voltage-gated channel subfamily KQT member 1 (Homo sapiens), P51787. B-score at 10 µM. 310,000 compounds, 1.3% hits;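 active means compounds whose thallium flux B-score, printed positive for inhibition, exceeds three library SD while starting fluorescence stays within three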;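 further: channel opened by potassium depolarization with thallium stimulus after 20 min compound exposure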
KCNK9 block conf: KCNK9 potassium channel inhibitors, confirmation, HEK293 cells, thallium flux, duplicate. shares compounds with KCNK9 inh. FluxOR thallium flux fluorescence. 4,900 compounds, 43% hits. inhibition, % at 10 µM. AID 492992, 2010;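 active means thallium signal inhibited by more than 5 SD of the compound-free buffer control wells, on both duplicate plates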
Kir2-1 spec: mouse Kir2.1 channel inhibition, confirmation, selectivity assay for KCNK9 modulator project, cell-based, HEK293, thallium flux | shares compounds with KCNK9 inh | 4,900 compounds, 4% hits | Kir2.1 cells, FluxOR thallium flux fluorescence | inhibition, % at 10 µM;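 active means thallium signal drop more than 5 SD beyond the mean of the no-compound control wells, seen in both duplicate plates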;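 further: signal is fluorescence rise after thallium addition divided by baseline fluorescence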
Target sequence (P35561 whole entry, looked up): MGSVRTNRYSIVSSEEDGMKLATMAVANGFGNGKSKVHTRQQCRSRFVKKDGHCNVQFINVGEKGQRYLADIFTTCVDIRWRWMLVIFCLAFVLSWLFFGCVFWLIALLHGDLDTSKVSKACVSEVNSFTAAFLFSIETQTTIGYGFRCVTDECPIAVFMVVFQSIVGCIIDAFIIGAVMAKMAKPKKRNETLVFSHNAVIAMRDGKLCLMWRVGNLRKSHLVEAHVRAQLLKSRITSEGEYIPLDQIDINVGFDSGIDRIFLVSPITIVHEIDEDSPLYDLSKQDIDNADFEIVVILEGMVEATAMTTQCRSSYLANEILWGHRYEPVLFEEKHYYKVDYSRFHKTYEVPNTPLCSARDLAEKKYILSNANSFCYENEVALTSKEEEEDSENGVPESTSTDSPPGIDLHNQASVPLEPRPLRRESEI
KCNK9 uninduced: thallium flux in non-induced HEK293 cells, confirmation, counter-screen for KCNK9 inhibitor project, cell-based, second counter screen, non-induced KCNK9-HEK293; shares compounds with KCNK9 inh; FluxOR thallium flux; inhibition, % at 10 µM; 4,900 compounds, 40% hits;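 active means thallium signal drop beyond 5 SD of the untreated control mean, on both duplicate plates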
Each line names hits and unclear results; the compound was inactive in the other large screens (follow-up assays come after a bar, where shown). Shown are actives, neighbours in structure and some others; about 3.1% of the full set was active somewhere.

CCN(CC)S(=O)(=O)c1ccc(F)cc1	none
COc1ccccc1NC(=O)Nc1nnc(C(C)c2ccccc2)s1 (centres undefined)	KCNK9 inh -10 | KCNK9 block conf 56% | Kir2-1 spec inactive | KCNK9 uninduced 24%
CC(C)CC(c1nnnn1C(C)C)N1CCN(C(=O)c2ccco2)CC1 (centres undefined)	none
Cc1cc(C)c(C)c(S(=O)(=O)N2CCN(C(=O)CNC(=O)c3ccco3)CC2)c1C	none (no result: KCNK9 inh, KCNQ1 pot, hERG rescue, KCNQ1 block)
COc1ccccc1/C=C/C=N/N1CCN(Cc2ccc(Cl)cc2)CC1	none | KCNK9 block conf inactive | Kir2-1 spec inactive | KCNK9 uninduced inactive
COc1ccc(Cl)cc1NC(=O)C(C)N(C)Cc1cccc(Cl)c1Cl (centres undefined)	KCNK9 inh -13 | KCNK9 block conf 76% | Kir2-1 spec inactive | KCNK9 uninduced 52%
O=C(O)Cn1cc(CN2CCOCC2)c2ccccc21	none
O=C(CN1CCN(c2nc(-c3ccccc3)cs2)CC1)NNC(=O)c1ccc(Br)cc1	none
CCOc1ccc(S(=O)(=O)N(CC)CC(=O)NCc2ccncc2)cc1C	none
CC(C)(C)c1ccc(C(=O)NCC2CCCN2S(=O)(=O)c2ccccc2)cc1 (centres undefined)	none | KCNK9 block conf inactive | Kir2-1 spec inactive | KCNK9 uninduced inactive
COC(=O)c1cn(C(=O)c2ccc(C)cc2C)c2ccccc12	none | KCNK9 block conf inactive | Kir2-1 spec inactive | KCNK9 uninduced 32%
O=C(CSc1ccc(Br)c2cccc(Cl)c12)Nc1ccc(S(=O)(=O)Nc2nccs2)cc1	none | KCNK9 block conf inactive | Kir2-1 spec inactive | KCNK9 uninduced inactive
Cc1ccc(/C=C2\SC(=S)N(c3c(C)n(C)n(-c4ccccc4)c3=O)C2=O)cc1	none | KCNK9 block conf inactive | Kir2-1 spec inactive | KCNK9 uninduced inactive
CCOC(=O)c1ccccc1N/C=C/C(=O)c1cccs1	KCNK9 inh -9.8 | KCNK9 block conf 50% | Kir2-1 spec inactive | KCNK9 uninduced 39%
O=C(NCCOc1ccccc1)c1ccc2c(c1)S(=O)(=O)c1cc(Cl)ccc1C2=O	none (no result: KCNK9 inh, KCNQ1 pot, hERG rescue, KCNQ1 block)
CN(C(=O)Nc1ccccc1)C1CCCCC1	none
Cc1ccc(S(=O)(=O)c2nc(-c3ccccc3Cl)oc2N(C)C)cc1	none
COc1ccccc1NC(=S)NC(=O)Cc1ccccc1	none
O=C(NCC(c1ccco1)N1CCc2ccccc2C1)c1cccc(Br)c1 (centres undefined)	KCNK9 inh -12.2 | KCNK9 block conf inactive | Kir2-1 spec inactive | KCNK9 uninduced 25.5%
CCN(CC)CCNC(=S)Nc1ccc2nc(N3CCN(C)CC3)cc(C)c2c1	none
CCOC(=O)C1CCN(C(=O)c2ccc(N3CCCC3=O)cc2)CC1	none (no result: KCNK9 inh, KCNQ1 pot, hERG rescue, KCNQ1 block)
Cc1ccc(S(=O)(=O)C(C#N)c2nc3ccccc3nc2N2CCN(C)CC2)cc1 (centres undefined)	none
COc1ccc(-c2nn(-c3ccccc3)cc2CNC(=O)c2cccc([N+](=O)[O-])c2)cc1	KCNK9 inh -11 | KCNK9 block conf 52% | Kir2-1 spec inactive | KCNK9 uninduced 30%
N/C(=N\OC(=O)c1cccc(Cn2cc(C(F)(F)F)ccc2=O)c1)c1ccc(Cl)cc1	KCNK9 inh -12 | KCNK9 block conf 46% | Kir2-1 spec inactive | KCNK9 uninduced inactive
